ChEMBL document CHEMBL3808388 (J Med Chem, 2016)
Activity calls are given as the source filed them. No cut-off for these calls is given here.

Experiments:
[1] = biological target: T1, Rho-associated protein kinase 1 (Homo sapiens, UniProt Q13464); test: Inhibition of ROCK1 (unknown origin) by ADP-Glo kinase assay
Target sequence in this assay (Q13464 whole entry): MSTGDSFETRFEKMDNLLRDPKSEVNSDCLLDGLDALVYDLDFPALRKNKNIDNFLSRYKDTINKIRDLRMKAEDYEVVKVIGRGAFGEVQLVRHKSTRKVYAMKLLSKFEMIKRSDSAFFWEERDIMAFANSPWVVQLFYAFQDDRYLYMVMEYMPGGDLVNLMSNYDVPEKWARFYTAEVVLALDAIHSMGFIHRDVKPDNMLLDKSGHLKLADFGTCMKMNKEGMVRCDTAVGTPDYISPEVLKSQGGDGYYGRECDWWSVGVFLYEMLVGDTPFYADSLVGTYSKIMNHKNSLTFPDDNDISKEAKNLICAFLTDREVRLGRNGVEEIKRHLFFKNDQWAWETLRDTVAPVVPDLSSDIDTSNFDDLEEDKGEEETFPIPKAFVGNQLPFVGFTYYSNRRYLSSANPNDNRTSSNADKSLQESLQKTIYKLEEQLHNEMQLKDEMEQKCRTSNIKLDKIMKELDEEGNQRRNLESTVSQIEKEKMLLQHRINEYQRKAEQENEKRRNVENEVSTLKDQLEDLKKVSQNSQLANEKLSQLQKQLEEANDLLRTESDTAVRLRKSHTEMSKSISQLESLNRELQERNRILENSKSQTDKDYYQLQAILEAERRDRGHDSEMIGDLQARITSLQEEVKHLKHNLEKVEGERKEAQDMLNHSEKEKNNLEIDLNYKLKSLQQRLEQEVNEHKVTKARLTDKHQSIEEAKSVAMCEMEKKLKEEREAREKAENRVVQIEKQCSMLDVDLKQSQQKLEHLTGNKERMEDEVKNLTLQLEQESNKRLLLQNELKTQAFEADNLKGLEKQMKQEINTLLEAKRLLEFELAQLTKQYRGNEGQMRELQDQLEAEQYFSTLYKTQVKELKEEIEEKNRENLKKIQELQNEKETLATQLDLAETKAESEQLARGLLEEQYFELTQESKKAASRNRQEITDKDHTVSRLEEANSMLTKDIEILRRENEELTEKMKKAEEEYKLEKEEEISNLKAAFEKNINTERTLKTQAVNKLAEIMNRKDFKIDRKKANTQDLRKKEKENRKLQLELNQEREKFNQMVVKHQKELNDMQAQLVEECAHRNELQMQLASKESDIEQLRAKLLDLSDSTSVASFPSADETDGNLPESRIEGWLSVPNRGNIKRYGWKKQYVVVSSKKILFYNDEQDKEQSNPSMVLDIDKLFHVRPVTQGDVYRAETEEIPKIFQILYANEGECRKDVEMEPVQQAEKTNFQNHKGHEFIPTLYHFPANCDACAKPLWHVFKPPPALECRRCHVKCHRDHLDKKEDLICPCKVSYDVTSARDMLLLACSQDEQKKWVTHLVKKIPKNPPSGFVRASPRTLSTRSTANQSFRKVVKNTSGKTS

[2] = biological target: G protein-coupled receptor kinase 5 (Homo sapiens, UniProt P34947); test: Inhibition of GRK5 (unknown origin) using tubulin as substrate by SDS-PAGE method
[3] = biological target: T2, Beta-adrenergic receptor kinase 1 (Mus musculus) (UniProt Q99MK8); test: Inhibition of GRK2 in C57BL/6 mouse cardiomyocytes assessed as increase in contractility at 0.5 uM preincubated for 10 mins followed by beta adrenergic receptor agonist isoproterenol addition for 2 mins; assay type: cell-based
T2 sequence (whole entry): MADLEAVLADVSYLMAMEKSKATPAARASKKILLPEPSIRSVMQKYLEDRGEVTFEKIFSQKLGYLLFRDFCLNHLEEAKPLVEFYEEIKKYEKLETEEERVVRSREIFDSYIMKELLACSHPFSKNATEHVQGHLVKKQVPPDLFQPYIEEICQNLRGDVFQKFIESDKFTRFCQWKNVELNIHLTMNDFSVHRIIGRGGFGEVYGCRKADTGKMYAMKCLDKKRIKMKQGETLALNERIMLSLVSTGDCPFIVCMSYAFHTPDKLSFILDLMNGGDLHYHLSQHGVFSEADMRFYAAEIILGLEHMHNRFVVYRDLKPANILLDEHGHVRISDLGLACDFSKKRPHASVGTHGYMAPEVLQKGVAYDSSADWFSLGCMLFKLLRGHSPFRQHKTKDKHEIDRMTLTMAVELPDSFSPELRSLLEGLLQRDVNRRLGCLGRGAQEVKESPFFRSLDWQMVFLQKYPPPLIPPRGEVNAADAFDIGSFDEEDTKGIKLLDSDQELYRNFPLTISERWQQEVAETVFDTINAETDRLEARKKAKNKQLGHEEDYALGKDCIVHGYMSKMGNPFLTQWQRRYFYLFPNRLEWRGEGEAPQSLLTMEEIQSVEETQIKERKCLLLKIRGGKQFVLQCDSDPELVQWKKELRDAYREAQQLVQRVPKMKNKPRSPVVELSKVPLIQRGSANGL

[4] = Inhibition of PKA (unknown origin) using CREBtide as substrate by ADP-Glo kinase assay; parameters: species or system Homo sapiens
How it was run: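 ADP-Glo luminescence assay following the manufacturer's protocol. Inhibition curves were fitted from luminescence. IC50s are averages of three separate experiments, each run in duplicate.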

Rhodopsin kinase GRK1 = biological target: T3, Rhodopsin kinase GRK1 (Homo sapiens, UniProt Q15835); test: Inhibition of GRK1 (unknown origin) using tubulin as substrate by SDS-PAGE method
T3 sequence (Q15835 whole entry): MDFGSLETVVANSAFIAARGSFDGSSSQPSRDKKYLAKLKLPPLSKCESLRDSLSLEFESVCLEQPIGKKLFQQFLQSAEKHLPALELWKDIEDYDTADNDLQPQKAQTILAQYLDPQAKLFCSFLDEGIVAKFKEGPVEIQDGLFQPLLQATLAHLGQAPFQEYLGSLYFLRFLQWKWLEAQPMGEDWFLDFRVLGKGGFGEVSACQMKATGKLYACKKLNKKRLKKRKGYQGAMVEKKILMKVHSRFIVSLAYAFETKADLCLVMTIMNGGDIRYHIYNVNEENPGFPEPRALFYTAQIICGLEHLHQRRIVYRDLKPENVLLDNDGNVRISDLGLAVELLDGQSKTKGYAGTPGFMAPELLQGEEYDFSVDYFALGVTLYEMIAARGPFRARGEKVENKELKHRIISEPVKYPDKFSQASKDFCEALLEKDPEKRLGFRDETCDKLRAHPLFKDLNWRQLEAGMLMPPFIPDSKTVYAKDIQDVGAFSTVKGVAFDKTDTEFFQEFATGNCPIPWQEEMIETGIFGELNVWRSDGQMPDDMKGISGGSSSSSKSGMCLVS

[5] = biological target: T1, Rho-associated protein kinase 1; test: Inhibition of ROCK1 (unknown origin) at 10 uM by ADP-Glo kinase assay
How it was run: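 ADP-Glo luminescence assay following the manufacturer's protocol. Percent inhibition was read at a single 10 μM inhibitor concentration.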
Target sequence in this assay (Q13464 2-1354 limits assumed): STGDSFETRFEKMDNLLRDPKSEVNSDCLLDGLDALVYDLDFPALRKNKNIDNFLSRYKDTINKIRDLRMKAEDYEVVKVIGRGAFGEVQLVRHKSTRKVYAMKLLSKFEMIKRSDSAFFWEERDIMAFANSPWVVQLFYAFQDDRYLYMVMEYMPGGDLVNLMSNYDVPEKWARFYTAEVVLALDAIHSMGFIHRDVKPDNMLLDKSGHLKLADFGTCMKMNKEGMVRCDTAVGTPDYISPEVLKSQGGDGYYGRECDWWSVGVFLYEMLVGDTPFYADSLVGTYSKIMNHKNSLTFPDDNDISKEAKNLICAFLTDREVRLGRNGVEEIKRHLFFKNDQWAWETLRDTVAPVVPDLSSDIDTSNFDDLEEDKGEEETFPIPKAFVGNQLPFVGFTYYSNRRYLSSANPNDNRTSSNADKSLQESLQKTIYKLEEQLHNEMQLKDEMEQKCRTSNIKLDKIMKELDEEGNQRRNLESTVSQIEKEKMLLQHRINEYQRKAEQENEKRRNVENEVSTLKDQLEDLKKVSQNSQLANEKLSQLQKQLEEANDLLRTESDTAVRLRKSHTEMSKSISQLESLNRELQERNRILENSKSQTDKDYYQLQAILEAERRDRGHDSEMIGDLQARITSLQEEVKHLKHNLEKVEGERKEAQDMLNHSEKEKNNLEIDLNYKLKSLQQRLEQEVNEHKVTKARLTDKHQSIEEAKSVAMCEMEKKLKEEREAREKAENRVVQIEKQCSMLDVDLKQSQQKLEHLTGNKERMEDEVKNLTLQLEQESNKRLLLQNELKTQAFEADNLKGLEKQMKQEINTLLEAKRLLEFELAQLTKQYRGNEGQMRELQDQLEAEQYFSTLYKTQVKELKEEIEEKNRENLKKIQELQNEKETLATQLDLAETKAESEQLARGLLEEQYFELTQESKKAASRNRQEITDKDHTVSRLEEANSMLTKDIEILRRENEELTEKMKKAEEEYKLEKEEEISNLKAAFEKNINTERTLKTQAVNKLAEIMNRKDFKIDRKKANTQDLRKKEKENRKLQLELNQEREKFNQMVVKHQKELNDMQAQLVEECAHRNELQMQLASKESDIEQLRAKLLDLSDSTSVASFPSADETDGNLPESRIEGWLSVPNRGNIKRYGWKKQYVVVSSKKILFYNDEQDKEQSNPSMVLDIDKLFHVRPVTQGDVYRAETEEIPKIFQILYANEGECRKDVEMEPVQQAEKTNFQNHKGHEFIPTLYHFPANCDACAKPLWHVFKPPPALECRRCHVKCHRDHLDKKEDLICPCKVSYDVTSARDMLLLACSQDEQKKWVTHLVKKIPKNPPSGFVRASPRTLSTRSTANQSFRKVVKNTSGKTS

[6] = biological target: T2, Beta-adrenergic receptor kinase 1 (Mus musculus); test: Inhibition of GRK2 in C57BL/6 mouse cardiomyocytes assessed as increase in contractility at 1 uM preincubated for 10 mins followed by beta adrenergic receptor agonist isoproterenol addition for 2 mins; assay type: cell-based

Chain of G protein-coupled receptor kinase 5 (P34947 whole entry): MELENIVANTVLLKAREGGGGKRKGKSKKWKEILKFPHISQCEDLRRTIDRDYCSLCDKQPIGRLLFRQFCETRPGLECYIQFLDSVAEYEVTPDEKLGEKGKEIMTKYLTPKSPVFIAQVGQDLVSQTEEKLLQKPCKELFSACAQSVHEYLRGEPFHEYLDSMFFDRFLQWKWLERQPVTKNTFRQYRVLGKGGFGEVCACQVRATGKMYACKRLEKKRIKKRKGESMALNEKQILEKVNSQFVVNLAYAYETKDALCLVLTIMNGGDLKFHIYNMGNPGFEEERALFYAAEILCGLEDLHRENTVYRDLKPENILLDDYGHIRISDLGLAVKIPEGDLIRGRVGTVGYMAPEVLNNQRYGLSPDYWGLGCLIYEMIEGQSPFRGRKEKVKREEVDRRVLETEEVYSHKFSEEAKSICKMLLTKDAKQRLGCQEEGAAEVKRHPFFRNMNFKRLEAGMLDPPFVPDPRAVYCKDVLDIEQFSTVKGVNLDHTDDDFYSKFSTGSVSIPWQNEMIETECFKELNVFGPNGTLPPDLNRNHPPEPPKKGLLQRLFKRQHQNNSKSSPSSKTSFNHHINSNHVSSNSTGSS

SMILES | IC50 [1] [µM] | IC50 [2] [µM] | Activity [3] | IC50 [4] [µM] | IC50 (Rhodopsin kinase GRK1) [µM] | inhibition [5] [%] | Activity [6]
CC1=C(C(=O)Nc2ccc3[nH]ncc3c2)C(c2ccc(F)c(C(=O)NCc3nccc4ccccc34)c2)NC(=O)N1 (stereo unspecified) | 0.012 | 1.8 |  |  |  |  | 
COc1cccc(OC)c1CNC(=O)c1cc(C2NC(=O)NC(C)=C2C(=O)Nc2ccc3[nH]ncc3c2)ccc1F (stereo unspecified) |  | > 100 | Active | > 100 | > 100 | 0 | 
CC1=C(C(=O)Nc2ccc3[nH]ncc3c2)C(c2ccc(F)c(C(=O)NCc3ncccc3C)c2)NC(=O)N1 (stereo unspecified) |  |  |  | > 100 | > 100 |  | 
CC1=C(C(=O)Nc2ccc3[nH]ncc3c2)C(c2ccc(F)c(C(=O)NCCc3ccccn3)c2)NC(=O)N1 (stereo unspecified) |  | 6.2 |  | > 100 | > 100 |  | 
COc1ccccc1CNC(=O)c1cc(C2NC(=O)NC(C)=C2C(=O)Nc2ccc3[nH]ncc3c2)ccc1F (stereo unspecified) |  | 2.3 |  | > 100 | 16 |  | 
CC1=C(C(=O)Nc2ccc3[nH]ncc3c2)C(c2ccc(F)c(C(=O)NCCc3ccncc3)c2)NC(=O)N1 (stereo unspecified) | 0.084 |  |  | > 100 | > 100 |  | 
CC1=C(C(=O)Nc2ccc3[nH]ncc3c2)C(c2ccc(F)c(CC(=O)NCc3c(C(F)(F)F)cccc3C(F)(F)F)c2)NC(=O)N1 (stereo unspecified) |  | > 100 |  | > 100 | > 100 |  | 
CC1=C(C(=O)Nc2ccc3[nH]ncc3c2)C(c2ccc(F)c(C(=O)NCCc3c(C)cccc3C)c2)NC(=O)N1 (stereo unspecified) |  |  |  | > 100 | > 100 |  | 
Fc1ccc([C@@H]2CCNC[C@H]2COc2ccc3c(c2)OCO3)cc1 [PAROXETINE] |  |  |  | > 100 |  | 10 | 
CC1=C(C(=O)Nc2ccc3[nH]ncc3c2)C(c2ccc(F)c(C(=O)NCc3c(C(F)(F)F)cccc3C(F)(F)F)c2)NC(=O)N1 (stereo unspecified) |  | > 100 |  | > 100 | > 100 | 22 | 
CCCn1c(CNc2cccc(C(=O)NCc3c(F)cccc3F)c2)nnc1-c1ccncn1 |  | 2.2 |  |  | 9 | 10 | 
CC1=C(C(=O)Nc2ccc3[nH]ncc3c2)C(c2ccc(F)c(C(=O)NCc3cccc(F)c3)c2)NC(=O)N1 (stereo unspecified) |  |  |  | > 100 | 11.9 |  | 
COc1cccc(OC)c1CNC(=O)Cc1cc(C2NC(=O)NC(C)=C2C(=O)Nc2ccc3[nH]ncc3c2)ccc1F (stereo unspecified) |  | > 100 |  | > 100 | > 100 |  | 
CC1=C(C(=O)Nc2ccc3[nH]ncc3c2)C(c2ccc(F)c(C(=O)NCc3c(C)cccc3C)c2)NC(=O)N1 (stereo unspecified) |  |  |  | > 100 | > 100 |  | Active
CC1=C(C(=O)Nc2ccc3[nH]ncc3c2)C(c2ccc(F)cc2)NC(=O)N1 (stereo unspecified) [GSK-180736A] | 0.1 |  |  |  | > 100 |  | Active
CNC(=O)c1cc(C2NC(=O)NC(C)=C2C(=O)Nc2ccc3[nH]ncc3c2)ccc1F (stereo unspecified) | 0.56 | > 100 |  | > 100 | > 100 |  | 
CC1=C(C(=O)Nc2ccc3[nH]ncc3c2)C(c2ccc(F)c(C(=O)NCc3cc(C(F)(F)F)cc(C(F)(F)F)c3)c2)NC(=O)N1 (stereo unspecified) |  | > 100 |  | > 100 | > 100 |  | 
CC1=C(C(=O)Nc2ccc3[nH]ncc3c2)C(c2ccc(F)c(C(=O)O)c2)NC(=O)N1 (stereo unspecified) | 0.19 |  |  | 78.1 | > 100 |  | 
CC1=C(C(=O)Nc2ccc3[nH]ncc3c2)C(c2ccc(F)c(CC(=O)NCc3c(C)cccc3C)c2)NC(=O)N1 (stereo unspecified) |  |  |  | > 100 | > 100 |  | 
CC1=C(C(=O)Nc2ccc3[nH]ncc3c2)C(c2ccc(F)c(C(=O)NCc3c(Cl)cccc3Cl)c2)NC(=O)N1 (stereo unspecified) |  | > 100 |  | > 100 | > 100 |  | 
CC1=C(C(=O)Nc2ccc3[nH]ncc3c2)C(c2ccc(F)c(C(=O)NCc3ccccc3)c2)NC(=O)N1 (stereo unspecified) |  | 4.7 |  | > 100 | 71 |  | 
CC1=C(C(=O)Nc2ccc3[nH]ncc3c2)C(c2ccc(F)c(C(=O)NCc3ccccn3)c2)NC(=O)N1 (stereo unspecified) |  |  | Active | > 100 | 3.9 |  | 
CC1=C(C(=O)Nc2ccc3[nH]ncc3c2)C(c2ccc(F)c(C(=O)NCc3c(F)cccc3F)c2)NC(=O)N1 (stereo unspecified) | 0.11 | 5 | Active | > 100 | > 100 |  | 
COc1cccc(CNC(=O)c2cc(C3NC(=O)NC(C)=C3C(=O)Nc3ccc4[nH]ncc4c3)ccc2F)c1 (stereo unspecified) |  | 3.8 |  | > 100 | > 100 |  | 
CC1=C(C(=O)Nc2ccc3c(c2)OCO3)C(c2ccc(F)c(C(=O)NCc3ccccn3)c2)NC(=O)N1 (stereo unspecified) |  | > 100 |  | > 100 | > 100 |  | 
CC1=C(C(=O)N(C)c2ccc3[nH]ncc3c2)C(c2ccc(F)c(C(=O)NCc3c(C)cccc3C)c2)NC(=O)N1 (stereo unspecified) | 2.1 |  |  | > 100 | > 100 |  | 
COc1ccc(CNC(=O)c2cc(C3NC(=O)NC(C)=C3C(=O)Nc3ccc4[nH]ncc4c3)ccc2F)cc1 (stereo unspecified) |  | 8.1 |  | > 100 | > 100 |  | 
